Assay results reported in ChEMBL document CHEMBL4732238, “Synthesis, biological evaluation, and structure-activity relationships of new tubulin polymerization inhibitors based on 5-amino-1,2,4-triazole scaffold” (Bioorg Med Chem Lett, 2021).

What was measured:
MCF7 [1] = assay: Antiproliferative activity against human MCF7 cells assessed as cell growth inhibition at 100 uM by MTT assay relative to control; format: functional; settings: read-out: GI
Summary of the method: (§1)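 Five human lines (MCF-7, HeLa, A549, PC-3, Panc-1) exposed to a single 100 μM concentration. Viability read by MTT. Results expressed as […] versus untreated control cells.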

HeLa [2] = assay: Antiproliferative activity against human HeLa cells assessed as cell growth inhibition at 100 uM by MTT assay relative to control; format: functional; settings: read-out: GI; summary of the method: as §1
A549 = assay: Antiproliferative activity against human A549 cells assessed as cell growth inhibition at 100 uM by MTT assay relative to control; format: functional; settings: read-out: GI; summary of the method: as §1
PC-3 = assay: Antiproliferative activity against human PC-3 cells assessed as cell growth inhibition at 100 uM by MTT assay relative to control; format: functional; settings: read-out: GI; summary of the method: as §1
PANC-1 [3] = assay: Antiproliferative activity against human PANC-1 cells assessed as cell growth inhibition at 100 uM by MTT assay relative to control; format: functional; settings: read-out: GI; summary of the method: as §1
MCF7 [4] = assay: Antiproliferative activity against human MCF7 cells assessed as cell growth inhibition by MTT assay; format: functional, cell-based
Summary of the method: (§2)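 MTT antiproliferation readout. […] Mean ± SD from three independent experiments.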

HeLa [5] = assay: Antiproliferative activity against human HeLa cells assessed as cell growth inhibition by MTT assay; format: functional, cell-based; summary of the method: as §2
PANC-1 [6] = assay: Antiproliferative activity against human PANC-1 cells assessed as cell growth inhibition by MTT assay; format: functional, cell-based; summary of the method: as §2
K562 = assay: Antiproliferative activity against human K562 cells assessed as cell growth inhibition by MTT assay; format: functional, cell-based
Tubulin (Homo sapiens) = Tubulin (Homo sapiens) (UniProt P68371+Q9H4B7+P0DPH7+P68366+Q13509+Q71U36+P04350+Q3ZCM7+P07437+P68363+Q9BQE3+Q6PEY2+Q13885+Q9BVA1+Q9BUF5); assay: Inhibition of tubulin (unknown origin) polymerization at 10 uM measured every 1 min over 20 mins by fluorescence assay relative to control; format: protein-complex assay
Summary of the method: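 Tubulin in reaction buffer incubated at 37 °C with test agent at final 10 μM; control 1% DMSO. Polymerization followed at 340 nm, read every minute over 20 min. Run three times.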

Tubulin = assay: Inhibition of tubulin (unknown origin) polymerization measured every 1 min over 20 mins by fluorescence assay; format: protein-complex assay, Homo sapiens
Summary of the method: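 Tubulin polymerization at 37 °C in reaction buffer, followed at 340 nm each minute over 20 min; 1% DMSO control. IC50 given as mean of three independent experiments done in quadruplicate.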

HeLa [7] = assay: Cell cycle arrest in human HeLa cells assessed as accumulation at G1/G0 phase at 10 uM measured after 48 hrs by propidium iodide staining based flow cytometry (reference value: 54.82 %); format: functional
HeLa [8] = assay: Cell cycle arrest in human HeLa cells assessed as accumulation at S phase at 10 uM measured after 48 hrs by propidium iodide staining based flow cytometry (reference value: 30.73 %); format: functional
HeLa [9] = assay: Cell cycle arrest in human HeLa cells assessed as accumulation at G2/M phase at 10 uM measured after 48 hrs by propidium iodide staining based flow cytometry (reference value: 14.45 %); format: functional
HeLa [10] = assay: Cell cycle arrest in human HeLa cells assessed as accumulation at G1/G0 phase at 20 uM measured after 48 hrs by propidium iodide staining based flow cytometry (reference value: 54.82 %); format: functional
HeLa [11] = assay: Cell cycle arrest in human HeLa cells assessed as accumulation at S phase at 20 uM measured after 48 hrs by propidium iodide staining based flow cytometry (reference value: 30.73 %); format: functional
HeLa [12] = assay: Cell cycle arrest in human HeLa cells assessed as accumulation at G2/M phase at 20 uM measured after 48 hrs by propidium iodide staining based flow cytometry (reference value: 14.45 %); format: functional
HeLa [13] = assay: Cell cycle arrest in human HeLa cells assessed as accumulation at G1/G0 phase at 40 uM measured after 48 hrs by propidium iodide staining based flow cytometry (reference value: 54.82 %); format: functional
HeLa [14] = assay: Cell cycle arrest in human HeLa cells assessed as accumulation at S phase at 40 uM measured after 48 hrs by propidium iodide staining based flow cytometry (reference value: 30.73 %); format: functional
HeLa [15] = assay: Cell cycle arrest in human HeLa cells assessed as accumulation at G2/M phase at 40 uM measured after 48 hrs by propidium iodide staining based flow cytometry (reference value: 14.45 %); format: functional

SMILES	inhibition of growth at 100 µM (MCF7 [1])	inhibition of growth at 100 µM (HeLa [2])	inhibition of growth at 100 µM (A549)	inhibition of growth at 100 µM (PC-3)	inhibition of growth at 100 µM (PANC-1 [3])	IC50 (MCF7 [4])	IC50 (HeLa [5])	IC50 (PANC-1 [6])	IC50 (K562)	inhibition (Tubulin (Homo sapiens))	IC50 (Tubulin)	Activity (HeLa [7])	Activity (HeLa [8])	Activity (HeLa [9])	Activity (HeLa [10])	Activity (HeLa [11])	Activity (HeLa [12])	Activity (HeLa [13])	Activity (HeLa [14])	Activity (HeLa [15])
COc1ccc(C(=O)Cn2nc(-c3cc(OC)c(OC)c(OC)c3)nc2N)cc1	73%	76%	21%	31%	57%	40.6 µM	52.2 µM	59.8 µM	66 µM	52%	9.4 µM	–	–	–	–	–	–	–	–	–
COc1cc(-c2nc(N)n(CC(=O)Nc3ccc(C(C)(C)C)cc3)n2)cc(OC)c1OC	93%	95%	93%	70%	93%	35.6 µM	18.9 µM	35.1 µM	9.23 µM	48%	–	54.33%	30.96%	14.7%	56.06%	28.35%	15.59%	52.66%	18.6%	28.74%
